Assay results from ChEMBL document CHEMBL1124127, “Central dopaminergic and 5-hydroxytryptaminergic effects of C3-methylated derivatives of 8-hydroxy-2-(di-n-propylamino)tetralin” (J Med Chem, 1988).

Legend:
[1] = tested on: Rattus norvegicus; experiment: Effect on in vivo accumulation of 5-HTP was measured in rat limbic system at 48(Micromol/kg) dose; format: functional
Method in brief: (§1)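 Rats not pretreated with reserpine received test drug (hydrochloride or hydrobromide salt) sc in the neck region 60 min before death. NSD 1015 decarboxylase inhibitor (100 mg/kg, i.e., 573 μmol/kg, ip) was given 30 min before decapitation. Brain was dissected on ice. Tissue was homogenized in 0.1 M perchloric acid with α-methyl-DOPA internal standard. Analytes were quantified by ion-pair reversed-phase HPLC-electrochemical detection. Values are means ± SEM, n = 3-7 per treated group.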

[2] = tested on: Rattus norvegicus; experiment: Effect on in vivo accumulation of DOPA was measured in rat corpus striatum at 48(Micromol/kg) dose; format: functional; method in brief: as §1
[3] = tested on: Rattus norvegicus; experiment: Effect on in vivo accumulation of 5-HTP was measured in rat corpus striatum at 48(umol/kg) dose; format: functional; method in brief: as §1
[4] = tested on: Rattus norvegicus; experiment: Effect on in vivo accumulation of DOPA was measured in rat limbic system at 48(Micromol/kg) dose; format: functional; method in brief: as §1
[5] = tested on: Rattus norvegicus; experiment: Effect on in vivo accumulation of […] was measured in rat corpus striatum at 48(Micromol/kg) dose; format: functional; method in brief: as §1
[6] = tested on: Rattus norvegicus; experiment: Effect on in vivo accumulation of dopamine(DA) was measured in rat limbic system at 48(Micromol/kg) dose; format: functional
Method in brief: (§2)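 Non-reserpinized rats got the test drug sc in the neck (5 mL/kg) 60 min before death, and NSD 1015 (573 µmol/kg ip) 30 min before death. After decapitation, the limbic system was dissected on ice, frozen and homogenized in 0.1 M perchloric acid with α-methyl-DOPA internal standard. DA was measured by ion-pair reversed-phase HPLC with electrochemical detection. Data are mean ± SEM (controls n=17-19, treated 3-7), analysed by ANOVA/Dunnett.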

[7] = biological target: T1, 5-hydroxytryptamine receptor 1A (Rattus norvegicus, UniProt P19327); experiment: Inhibitory activity tested in vitro at 5-hydroxytryptamine 1A receptor binding site in rat
T1 sequence (P19327 whole entry): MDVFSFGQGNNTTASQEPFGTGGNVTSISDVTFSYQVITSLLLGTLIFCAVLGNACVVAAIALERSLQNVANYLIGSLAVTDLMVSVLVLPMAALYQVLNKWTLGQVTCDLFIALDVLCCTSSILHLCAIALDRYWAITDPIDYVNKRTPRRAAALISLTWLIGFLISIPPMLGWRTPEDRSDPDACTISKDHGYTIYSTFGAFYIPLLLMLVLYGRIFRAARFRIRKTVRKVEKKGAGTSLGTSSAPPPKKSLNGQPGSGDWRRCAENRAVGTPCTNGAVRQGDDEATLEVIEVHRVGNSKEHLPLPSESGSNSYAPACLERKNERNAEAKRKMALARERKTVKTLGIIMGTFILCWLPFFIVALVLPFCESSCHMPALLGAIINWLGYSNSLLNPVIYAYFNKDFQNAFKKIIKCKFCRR
Method in brief: (§3)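 Competition binding used rat brain membranes washed in 50 mM Tris-HCl pH 7.4, preincubated 10 min at 37 °C to remove 5-HT, and used at 10 mg wet tissue/mL. Assay: 1 nM [3H]-8-OH-DPAT, 3 mM CaCl2, 100 µM pargyline, 15 min at 37 °C, then filtration on PEI-treated filters. Nonspecific binding was set with 10 µM 5-HT. IC50 came from four-parameter logistic regression, mean ± SEM of N experiments.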

[8] = tested on: Rattus norvegicus; experiment: Effect on in vivo accumulation of DOPA was measured in rat limbic system at 5.9 (umol/kg) dose; format: functional; method in brief: as §1
[9] = tested on: Rattus norvegicus; experiment: Effect on in vivo accumulation of 5-HTP was measured in rat corpus striatum at 59(umol/kg) dose; format: functional; method in brief: as §1
[10] = tested on: Rattus norvegicus; experiment: Effect on in vivo accumulation of […] was measured in rat corpus striatum at 5.9 (umol/kg) dose; format: functional; method in brief: as §1
[11] = tested on: Rattus norvegicus; experiment: Effect on in vivo accumulation of 5-HTP was measured in rat limbic system at 5.9 (umol/kg) dose; format: functional; method in brief: as §1
[12] = tested on: Rattus norvegicus; experiment: Effect on in vivo accumulation of 5-HTP was measured in rat corpus striatum at 5.9(umol/kg) dose; format: functional; method in brief: as §1
[13] = tested on: Rattus norvegicus; experiment: Effect on in vivo accumulation of DOPA was measured in rat corpus striatum at 59(Micromol/kg) dose; format: functional; method in brief: as §1
[14] = tested on: Rattus norvegicus; experiment: Effect on in vivo accumulation of 5-HTP was measured in rat limbic system at 59(Micromol/kg) dose; format: functional; method in brief: as §1
[15] = tested on: Rattus norvegicus; experiment: Effect on in vivo accumulation of […] was measured in rat corpus striatum at 59(Micromol/kg) dose; format: functional; method in brief: as §1
[16] = tested on: Rattus norvegicus; experiment: Effect on in vivo accumulation of dopamine(DA) was measured in rat limbic system at 59(Micromol/kg) dose; format: functional; method in brief: as §2
[17] = tested on: Rattus norvegicus; experiment: Effect on in vivo accumulation of DOPA was measured in rat corpus striatum at 5.9 (umol/kg) dose; format: functional; method in brief: as §1
[18] = tested on: Rattus norvegicus; experiment: Effect on in vivo accumulation of dopamine(DA) was measured in rat limbic system at 5.9 (umol/kg) dose; format: functional; method in brief: as §2
[19] = tested on: Rattus norvegicus; experiment: Effect on in vivo accumulation of DOPA was measured in rat limbic system at 59(Micromol/kg) dose; format: functional; method in brief: as §1
[20] = tested on: Rattus norvegicus; experiment: Effect on in vivo accumulation of DOPA was measured in rat corpus striatum at 43(Micromol/kg) dose; format: functional; method in brief: as §1
[21] = tested on: Rattus norvegicus; experiment: Effect on in vivo accumulation of 5-HTP was measured in rat corpus striatum at 43(umol/kg) dose; format: functional; method in brief: as §1
[22] = tested on: Rattus norvegicus; experiment: Effect on in vivo accumulation of DOPA was measured in rat limbic system at 43(Micromol/kg) dose; format: functional; method in brief: as §1
[23] = tested on: Rattus norvegicus; experiment: Effect on in vivo accumulation of 5-HTP was measured in rat limbic system at 43(Micromol/kg) dose; format: functional; method in brief: as §1
[24] = tested on: Rattus norvegicus; experiment: Effect on in vivo accumulation of dopamine(DA) was measured in rat limbic system at 43(Micromol/kg) dose; format: functional; method in brief: as §2
[25] = tested on: Rattus norvegicus; experiment: Effect on in vivo accumulation of […] was measured in rat corpus striatum at 43(Micromol/kg) dose; format: functional; method in brief: as §1
[26] = biological target: T1, 5-hydroxytryptamine receptor 1A; experiment: In vitro Inhibitory activity tested at 5-hydroxytryptamine 1A receptor binding site in rat; method in brief: as §3
[27] = tested on: Rattus norvegicus; experiment: Effect on in vivo accumulation of dopamine(DA) was measured in rat limbic system at 50(Micromol/kg) dose; format: functional; method in brief: as §2
[28] = tested on: Rattus norvegicus; experiment: Effect on in vivo accumulation of 5-HTP was measured in rat limbic system at 50(Micromol/kg) dose; format: functional; method in brief: as §1
[29] = tested on: Rattus norvegicus; experiment: Effect on in vivo accumulation of […] was measured in rat corpus striatum at 50(Micromol/kg) dose; format: functional; method in brief: as §1
[30] = tested on: Rattus norvegicus; experiment: Effect on in vivo accumulation of DOPA was measured in rat limbic system at 50(Micromol/kg) dose; format: functional; method in brief: as §1
[31] = tested on: Rattus norvegicus; experiment: Effect on in vivo accumulation of DOPA was measured in rat corpus striatum at 50(Micromol/kg) dose; format: functional; method in brief: as §1
[32] = tested on: Rattus norvegicus; experiment: Effect on in vivo accumulation of 5-HTP was measured in rat corpus striatum at 50(umol/kg) dose; format: functional; method in brief: as §1

CCCN(CCC)[C@H]1Cc2c(cccc2OC)C[C@@H]1C (racemic)
Activity [1]: 145 ng/g | Activity [2]: 979 ng/g | Activity [3]: <61.3 ng/g | Activity [4]: 389 ng/g | Activity [5]: 5833 ng/g | Activity [6]: 1225 ng/g

CCCN(CCC)[C@H]1Cc2c(O)cccc2C[C@@H]1C (stereo in doubt; (-))
IC50 [7]: 1.68 µM

CCCN(CCC)[C@H]1Cc2c(cccc2OC)C[C@H]1C (racemic)
Activity [1]: 141 ng/g | Activity [2]: 1078 ng/g | Activity [3]: 88.8 ng/g | Activity [4]: 414 ng/g | Activity [5]: 6465 ng/g | Activity [6]: 1342 ng/g

CCCN[C@H]1Cc2c(O)cccc2C[C@H]1C (stereo in doubt; (+)-13)
Activity [8]: 365 ng/g | Activity [9]: 101 ng/g | Activity [10]: 5924 ng/g | Activity [11]: 131 ng/g | Activity [12]: 104 ng/g | Activity [13]: <525 ng/g | Activity [14]: 140 ng/g | Activity [15]: 5133 ng/g | Activity [16]: 1186 ng/g | Activity [17]: 1013 ng/g | Activity [18]: 1292 ng/g | Activity [19]: <271 ng/g

CCCN(CCC)[C@H]1Cc2c(O)cccc2CC1(C)C (racemic)
Activity [1]: 158 ng/g | Activity [2]: 982 ng/g | Activity [3]: 90 ng/g | Activity [4]: 362 ng/g | Activity [5]: 5417 ng/g | Activity [6]: 1125 ng/g

CCCN(CCC)[C@H]1Cc2c(O)cccc2C[C@@H]1C (stereo in doubt; (-)-11)
Activity [20]: 1039 ng/g | Activity [21]: 117 ng/g | Activity [22]: 381 ng/g | Activity [23]: 136 ng/g | Activity [24]: <800 ng/g | Activity [25]: <4181 ng/g | IC50 [7]: 1.68 µM

CCCN(CCC)[C@H]1Cc2c(O)cccc2C[C@H]1C (racemic)
IC50 [26]: 0.774 µM

CCCN(CCC)[C@H]1Cc2c(O)cccc2C[C@H]1C (stereo in doubt; (+)-15)
Activity [27]: <609 ng/g | Activity [28]: 197 ng/g | Activity [29]: <2758 ng/g | Activity [30]: <507 ng/g | Activity [31]: 1157 ng/g | Activity [32]: 115 ng/g | IC50 [7]: 2.42 µM

CCCN(CCC)[C@H]1Cc2c(O)cccc2C[C@H]1C (stereo in doubt; (-))
IC50 [7]: 0.486 µM

CCCN[C@H]1Cc2c(O)cccc2C[C@@H]1C (stereo in doubt; (-)-9)
Activity [9]: 105 ng/g | Activity [13]: 978 ng/g | Activity [14]: 169 ng/g | Activity [15]: 5588 ng/g | Activity [16]: 975 ng/g | Activity [19]: <340 ng/g
